Our source for the MIC values is ChEMBL document CHEMBL1148855, “Synthesis and antibacterial activity of 4,5,6,7-tetrahydro-thieno[3,2-c]pyridine quinolones” (2007).

In brackets after ≈: the same amount, converted by molar mass.

What all share (format): functional
The test system of one test is Bacillus subtilis. Description: Antibacterial activity against Bacillus subtilis ATCC 6633 by micro-broth dilution method. The method, boiled down: (§1)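 MIC taken as the lowest concentration giving 90% inhibition of bacterial growth. Determined by microbroth dilution following National Committee (NCCLS) guidance, with each value determined in triplicate.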
Test [1] relates to Staphylococcus epidermidis. Description: Antibacterial activity against Staphylococcus epidermidis ATCC 12228 by micro-broth dilution method. Summed up:
as §1

The test system of test [2] is Staphylococcus aureus. Description: Antibacterial activity against Staphylococcus aureus ATCC 33591 by micro-broth dilution method. Summed up:
as §1

In test [3] the test system is Enterococcus faecalis. The test can be described thus: Antibacterial activity against Enterococcus faecalis ATCC 29212 by micro-broth dilution method. The method, boiled down:
as §1

Another test concerns Pseudomonas aeruginosa. The test can be described thus: Antibacterial activity against Pseudomonas aeruginosa ATCC 27853 by micro-broth dilution method. Summed up: as §1
For another test, the system named is Klebsiella pneumoniae. Description: Antibacterial activity against Klebsiella pneumoniae ATCC 10031 by micro-broth dilution method. Summed up:
as §1

The test system of the next test is Escherichia coli. The test can be described thus: Antibacterial activity against Escherichia coli ATCC 25922 by micro-broth dilution method. Summed up: as §1
Test [4] concerns Staphylococcus aureus. Description: Antibacterial activity against Staphylococcus aureus ATCC 25923 by micro-broth dilution method. Summed up:
as §1

For test [5], the system named is Staphylococcus aureus. The test can be described thus: Antibacterial activity against Staphylococcus aureus ATCC 29213 by micro-broth dilution method. The method, boiled down:
as §1

The test system of test [6] is Staphylococcus aureus. The test can be described thus: Antibacterial activity against Staphylococcus aureus ATCC 33592 by micro-broth dilution method. The method, boiled down:
as §1

The test system of test [7] is Staphylococcus aureus. The test can be described thus: Antibacterial activity against methicillin-resistant Staphylococcus aureus ATCC 700699 by micro-broth dilution method. The method, boiled down: (§2)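 Microbroth dilution run per National Committee guidelines; MIC taken as the concentration giving 90% inhibition of bacterial growth. Tested within a broader panel of susceptible and resistant Gram-positive strains. Reported values come from triplicate determinations.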

For test [8], the system named is Staphylococcus aureus. The test can be described thus: Antibacterial activity against linezolid-resistant Staphylococcus aureus NRS 119 by microbroth dilution method. Summed up: as §2
Test [9] deals with Enterococcus faecalis. The test can be described thus: Antibacterial activity against Enterococcus faecalis ATCC 14506 by microbroth dilution method. Summed up: as §1
Test [10] concerns Enterococcus faecalis. The test can be described thus: Antibacterial activity against vancomycin-resistant Enterococcus faecalis ATCC 700802 by micro-broth dilution method. The method, boiled down: as §2
The subject of the next test is Enterococcus faecium. Description: Antibacterial activity against vancomycin-resistant Enterococcus faecium ATCC 700221 by microbroth dilution method. The method, boiled down: as §2
The next test relates to Streptococcus pneumoniae. Description: Antibacterial activity against penicillin-resistant Streptococcus pneumoniae ATCC 700904 by micro-broth dilution method. Summed up:
as §2

`COc1c(N2CCc3sc(Br)cc3C2)c(F)cc2c(=O)c(C(=O)O)cn(C3CC3)c12`: the MIC with Bacillus subtilis is at most 0.12 µg/mL; in test [1] it was at most 0.12 µg/mL; with Staphylococcus aureus [2], 1 µg/mL (≈ 2.03 µM); in the test with Enterococcus faecalis [3] it was 0.5 µg/mL (≈ 1.01 µM); against Pseudomonas aeruginosa, above 16 µg/mL; in the test on Klebsiella pneumoniae, 4 µg/mL (≈ 8.11 µM). In addition, the MIC was 2 µg/mL (≈ 4.05 µM) with Escherichia coli; 2 µg/mL (≈ 4.05 µM) in the test on Staphylococcus aureus [4]; 4 µg/mL (≈ 8.11 µM) in the test with Staphylococcus aureus [5]; 2 µg/mL (≈ 4.05 µM) against Staphylococcus aureus [6]; above 16 µg/mL in the test on Staphylococcus aureus [7]; above 16 µg/mL in the test on Staphylococcus aureus [8]. The minimal inhibitory concentration (MIC) with Enterococcus faecalis [9] was above 16 µg/mL; with Enterococcus faecalis [10], above 16 µg/mL; in the test with Enterococcus faecium, above 16 µg/mL; with Streptococcus pneumoniae it was 8 µg/mL (≈ 16.2 µM).

Regarding `COc1c(N2CCc3sc(C=O)cc3C2)c(F)cc2c(=O)c(C(=O)O)cn(C3CC3)c12`, the minimum inhibitory concentration (MIC) in the test on Bacillus subtilis is at most 0.12 µg/mL; in [1], at most 0.12 µg/mL; with Staphylococcus aureus [2] it was at most 0.12 µg/mL; against Enterococcus faecalis [3], at most 0.12 µg/mL; in the test with Pseudomonas aeruginosa, 8 µg/mL (≈ 18.1 µM); with Klebsiella pneumoniae, at most 0.12 µg/mL. The minimum inhibitory concentration (MIC) is 0.25 µg/mL (≈ 0.565 µM) against Escherichia coli; at most 0.125 µg/mL in the test with Staphylococcus aureus [4]; at most 0.125 µg/mL with Staphylococcus aureus [5]; at most 0.25 µg/mL in the test on Staphylococcus aureus [6]; 0.5 µg/mL (≈ 1.13 µM) in the test with Staphylococcus aureus [7]; at most 0.12 µg/mL in the test on Staphylococcus aureus [8]. Moreover, the MIC against Enterococcus faecalis [9] was 2 µg/mL (≈ 4.52 µM); with Enterococcus faecalis [10], 0.25 µg/mL (≈ 0.565 µM); against Enterococcus faecium it was above 16 µg/mL; against Streptococcus pneumoniae, at most 0.12 µg/mL.

Regarding `COc1c(N2CCc3sc([N+](=O)[O-])cc3C2)c(F)cc2c(=O)c(C(=O)O)cn(C3CC3)c12`, the MIC is at most 0.12 µg/mL in the test on Bacillus subtilis; 4 µg/mL (≈ 8.71 µM) in [1]; at most 0.12 µg/mL in the test on Staphylococcus aureus [2]; at most 0.12 µg/mL in the test on Enterococcus faecalis [3]; 1 µg/mL (≈ 2.18 µM) with Pseudomonas aeruginosa; 0.25 µg/mL (≈ 0.544 µM) in the test on Klebsiella pneumoniae. The MIC was 0.5 µg/mL (≈ 1.09 µM) in the test with Escherichia coli; 4 µg/mL (≈ 8.71 µM) in the test on Staphylococcus aureus [4]; 4 µg/mL (≈ 8.71 µM) in the test with Staphylococcus aureus [5]; 8 µg/mL (≈ 17.4 µM) in the test with Staphylococcus aureus [6]; 16 µg/mL (≈ 34.8 µM) against Staphylococcus aureus [7]; above 16 µg/mL in the test on Staphylococcus aureus [8]. Besides, the minimum inhibitory concentration (MIC) in the test on Enterococcus faecalis [9] is above 16 µg/mL; against Enterococcus faecalis [10], 16 µg/mL (≈ 34.8 µM); against Enterococcus faecium it was above 16 µg/mL; in the test on Streptococcus pneumoniae, 0.5 µg/mL (≈ 1.09 µM).

Turning to `COc1c(N2CCNC(C)C2)c(F)cc2c(=O)c(C(=O)O)cn(C3CC3)c12` (centres undefined) [GATIFLOXACIN], the minimal inhibitory concentration (MIC) is at most 0.12 µg/mL against Bacillus subtilis; 0.25 µg/mL (≈ 0.666 µM) in test [1]; 0.5 µg/mL (≈ 1.33 µM) in the test on Staphylococcus aureus [2]; 0.5 µg/mL (≈ 1.33 µM) with Enterococcus faecalis [3]; 1 µg/mL (≈ 2.66 µM) in the test on Pseudomonas aeruginosa; at most 0.12 µg/mL with Klebsiella pneumoniae. Further, the MIC in the test on Escherichia coli was at most 0.12 µg/mL; in the test on Staphylococcus aureus [4], at most 0.125 µg/mL; in the test with Staphylococcus aureus [5] it was 0.25 µg/mL (≈ 0.666 µM); with Staphylococcus aureus [6] it was 4 µg/mL (≈ 10.7 µM); against Staphylococcus aureus [7], 8 µg/mL (≈ 21.3 µM); against Staphylococcus aureus [8], 4 µg/mL (≈ 10.7 µM). The minimum inhibitory concentration (MIC) against Enterococcus faecalis [9] was 0.5 µg/mL (≈ 1.33 µM); in the test on Enterococcus faecalis [10], 0.5 µg/mL (≈ 1.33 µM); against Enterococcus faecium, above 16 µg/mL; in the test on Streptococcus pneumoniae, at most 0.125 µg/mL.
